The values below come from ChEMBL document CHEMBL1208780, “Tetrahydropyridine derivatives with inhibitory activity on the production of proinflammatory cytokines: part 3” (Bioorg Med Chem Lett, 2010).

pIC50: −log10 of the molar value. Calls of active or inactive are those of the source. The calls are words filed in the database; no cut-off is given here.

For experiment [1], the system named is Blood. The experiment in a line: Antiinflammatory activity in human whole blood assessed as inhibition of LPS-induced TNFalpha production after 6 hrs by immunoassay. Format: functional, tissue-based. A digest of the protocol:
(§1)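 Values are the mean and SD of three to four determinations. IC50 came from a least-squares linear regression of % inhibition against log concentration, with 95% confidence intervals by Fieller's theorem.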

Experiment [2] has as its system Mus musculus. In words: Antiinflammatory activity in po dosed mouse assessed as inhibition of LPS-induced TNFalpha production administered 30 mins before LPS challenge measured after 1 hr by ELISA. It counts as functional. The note with it: read-out: ID50 (the source's name). The procedure, abridged:
(§2)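 Groups of five mice were used. ID50 came from a least-squares linear regression of % inhibition against log dose, with 95% confidence intervals by Fieller's theorem.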

For experiment [3], the target named is Mitogen-activated protein kinase 14 (Homo sapiens, UniProt Q16539). The experiment in a line: Inhibition of p38alpha. The procedure, abridged:
(§3)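 Kinase inhibition IC50 was the mean and SD of three to four determinations. It was derived by least-squares linear regression of % inhibition against log concentration, with 95% confidence intervals by Fieller's theorem.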

Experiment [4] has as its target Mitogen-activated protein kinase 11 (Homo sapiens, UniProt Q15759). The experiment in a line: Inhibition of p38beta. The procedure, abridged:
as §3

Experiment [5] concerns the target T1, Mitogen-activated protein kinase 12 (Homo sapiens, UniProt P53778).
T1 sequence (P53778 whole entry): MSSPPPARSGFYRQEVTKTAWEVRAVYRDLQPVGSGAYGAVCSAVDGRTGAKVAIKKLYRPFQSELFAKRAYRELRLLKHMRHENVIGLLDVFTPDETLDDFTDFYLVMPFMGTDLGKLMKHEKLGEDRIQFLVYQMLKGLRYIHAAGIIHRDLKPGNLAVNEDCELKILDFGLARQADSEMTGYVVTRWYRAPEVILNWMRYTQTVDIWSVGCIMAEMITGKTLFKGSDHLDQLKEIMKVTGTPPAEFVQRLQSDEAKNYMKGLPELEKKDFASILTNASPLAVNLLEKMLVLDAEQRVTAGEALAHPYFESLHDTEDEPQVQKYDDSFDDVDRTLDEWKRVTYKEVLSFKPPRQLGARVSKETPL
In words: Inhibition of p38-gamma. A digest of the protocol:
as §3

In experiment [6] the target is T2, Mitogen-activated protein kinase 13 (Homo sapiens, UniProt O15264).
T2 sequence (O15264 whole entry): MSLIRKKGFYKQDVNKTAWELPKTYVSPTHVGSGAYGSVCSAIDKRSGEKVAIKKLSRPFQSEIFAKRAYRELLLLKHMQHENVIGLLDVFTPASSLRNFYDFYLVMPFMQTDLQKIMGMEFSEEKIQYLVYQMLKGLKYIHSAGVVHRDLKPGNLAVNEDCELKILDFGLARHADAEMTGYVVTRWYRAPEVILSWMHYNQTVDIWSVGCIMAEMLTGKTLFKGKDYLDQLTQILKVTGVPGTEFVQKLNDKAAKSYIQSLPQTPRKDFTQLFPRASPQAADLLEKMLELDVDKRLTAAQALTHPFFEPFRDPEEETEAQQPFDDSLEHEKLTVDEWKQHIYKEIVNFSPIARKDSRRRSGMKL
In words: Inhibition of p38delta. The procedure, abridged:
as §3

Experiment [7] concerns the target T3, Mitogen-activated protein kinase 12 (Homo sapiens) (UniProt P53778).
T3 sequence (whole entry): T1 sequence (P53778 whole entry)
The experiment in a line: Inhibition of p38-gamma at 10 uM.

Experiment [8] deals with T4, Mitogen-activated protein kinase 13 (Homo sapiens) (UniProt O15264).
T4 sequence (whole entry): T2 sequence (O15264 whole entry)
The experiment in a line: Inhibition of p38delta at 10 uM.

In experiment [9] the test system is Blood. In words: Antiinflammatory activity in human whole blood assessed as inhibition of LPS-induced IL1-beta production after 6 hrs by immunoassay. It counts as functional, tissue-based. A digest of the protocol:
as §1

The test system of experiment [10] is Blood. The experiment in a line: Antiinflammatory activity in human whole blood assessed as inhibition of LPS-induced IL-6 production after 6 hrs by immunoassay. It counts as functional, tissue-based. The procedure, abridged: as §1
In experiment [11] the test system is Blood. The experiment in a line: Antiinflammatory activity in human whole blood assessed as inhibition of LPS-induced IL-8 production after 6 hrs by immunoassay. It counts as functional, tissue-based. The procedure, abridged:
as §1

For experiment [12], the system named is Mus musculus. The experiment in a line: Antiinflammatory activity in po dosed mouse assessed as inhibition of LPS-induced IL1-beta production administered 2 hrs after LPS challenge. It counts as functional. The note with it: read-out: ID50 (the source's name). The procedure, abridged: as §2
Experiment [13] relates to Mus musculus. In words: Antiinflammatory activity in po dosed mouse assessed as inhibition of LPS-induced IL-6 production. It counts as functional. Particulars: read-out: ID50 (the source's name). The procedure, abridged:
as §2

The species entered for experiment [14] is Mus musculus. In words: Antiarthritic activity in DBA/1 mouse assessed as inhibition of anti-collagen antibody-induced arthritis after 3 weeks. Particulars: DBA/1, 504 h, read-out: ID50 (the source's name). It counts as functional. The procedure, abridged:
as §2

Experiment [15] is filed under the species Mus musculus. The experiment in a line: Antiarthritic activity in DBA/1 mouse assessed as inhibition of collagen-induced arthritis. Format: functional. The note with it: read-out: ID50 (the source's name). The procedure, abridged: as §2
The subject of experiment [16] is Rattus norvegicus. In words: Antiarthritic activity in po dosed heat-killed mycobacterium tuberculosis-induced rat arthritis model assessed as decrease in paw volume administered QD for 20 days measured on day 21 by plethysmometry. Format: functional. The note with it: read-out: ID50 (the source's name).
The test system of experiment [17] is Rattus norvegicus. The experiment in a line: Antiarthritic activity in po dosed heat-killed mycobacterium tuberculosis-induced rat arthritis model assessed as decrease in paw volume administered BID for 7 days measured 24 hrs post last dose by plethysmometry. It counts as functional. Particulars: read-out: ID50 (the source's name). The procedure, abridged: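 Adjuvant arthritis was established by day 18, and rats with injected-foot volume ≥2.75 mL were grouped to equal means. Test agents in 0.5% CMC were given orally at 5 mL/kg twice daily on days 18–24. Feet were measured by plethysmometer on days 18, 20, 23 and 25. The swelled-foot ratio (day 25/day 18, corrected by normal animals) gave % inhibition versus controls. n=5.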

The test system of experiment [18] is Rattus norvegicus. In words: Analgesic activity in po dosed heat-killed mycobacterium tuberculosis-induced rat arthritis model assessed as decrease in squeaking behavior after 72 hrs […]. It counts as functional. Particulars: read-out: ID50 (the source's name).
Experiment [19] has as its system Blood. The experiment in a line: Antiinflammatory activity in human whole blood assessed as inhibition of LPS-induced TNFalpha production at 1 uM after 6 hrs by immunoassay. It counts as functional.

Chain of Mitogen-activated protein kinase 14 (Q16539 whole entry): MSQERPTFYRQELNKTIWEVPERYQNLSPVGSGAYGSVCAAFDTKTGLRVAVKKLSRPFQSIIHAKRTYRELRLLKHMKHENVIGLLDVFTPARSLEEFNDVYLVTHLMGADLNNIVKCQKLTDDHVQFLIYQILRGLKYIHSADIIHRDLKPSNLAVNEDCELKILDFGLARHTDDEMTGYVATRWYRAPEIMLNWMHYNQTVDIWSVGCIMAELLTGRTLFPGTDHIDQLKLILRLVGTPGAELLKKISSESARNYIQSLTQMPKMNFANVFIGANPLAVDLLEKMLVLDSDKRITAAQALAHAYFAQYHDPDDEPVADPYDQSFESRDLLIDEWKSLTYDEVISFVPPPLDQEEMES
Chain of Mitogen-activated protein kinase 11 (Q15759 whole entry): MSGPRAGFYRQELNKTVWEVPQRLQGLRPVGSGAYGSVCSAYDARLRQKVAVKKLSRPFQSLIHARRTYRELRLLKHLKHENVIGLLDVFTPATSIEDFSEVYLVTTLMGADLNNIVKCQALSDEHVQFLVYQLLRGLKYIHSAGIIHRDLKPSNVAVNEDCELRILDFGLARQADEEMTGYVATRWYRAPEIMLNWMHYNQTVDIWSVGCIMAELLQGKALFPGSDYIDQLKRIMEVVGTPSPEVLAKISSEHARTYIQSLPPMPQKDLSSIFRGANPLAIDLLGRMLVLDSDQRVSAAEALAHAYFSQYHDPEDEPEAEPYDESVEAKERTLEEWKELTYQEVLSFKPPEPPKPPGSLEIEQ

`Fc1ccc(-c2[nH]cc(C3=CC4CCCN4CC3)c2-c2ccncc2)cc1` (stereo not drawn): the pIC50 in the experiment on Blood [1] was 7.38. Also, in the experiment on Mus musculus [2], the ED50 came out at 1.09 mg/kg.
On the same counts, the results for `Fc1ccc(-c2[nH]cc(C3=CCN4CCCCC4C3)c2-c2ccncc2)cc1` (stereo not drawn) are 6.09 and 3.55 mg/kg.
Consider `Fc1ccc(-c2[nH]cc(C3=CCN4CCCC4C3)c2-c2ccncc2)cc1` (stereo not drawn), for which the pIC50 in the experiment on Blood [1] was 6.22. The ED50 in the experiment on Mus musculus [2] came out at 2.85 mg/kg.
Take `Fc1ccc(-c2[nH]cc(C3=CC4CCCCN4CC3)c2-c2ccncc2)cc1` (stereo not drawn): the pIC50 in the experiment with Blood [1] was 6.51. For the same compound, in the experiment on Mus musculus [2], the ED50 stood at 2.27 mg/kg.
Regarding `Fc1ccc(-c2[nH]cc(C3=C[C@@H]4CCCN4CC3)c2-c2ccncc2)cc1`, the pIC50 in the experiment with Blood [1] was 7.59; in [3], 7.47; in [4], 6.24; in experiment [5], under 5.00; in experiment [6], under 5.00; with Blood [9], 7.70. The figures for the pIC50 with Blood [10] and with Blood [11] were 6.06 and 7.80, respectively. The ED50 amounted to 0.93 mg/kg in the experiment on Mus musculus [2]; 8.63 mg/kg in the experiment with Mus musculus [12]; 0.11 mg/kg with Mus musculus [13]; 2.22 mg/kg in the experiment filed under Mus musculus [14]; 2.38 mg/kg in the experiment filed under Mus musculus [15]; 3.1 mg/kg in the experiment on Rattus norvegicus [16]. Also, the ED50 with Rattus norvegicus [17] was 4.9 mg/kg; in the experiment with Rattus norvegicus [18], 2.9 mg/kg. Further, the inhibition entry in experiment [7] and in experiment [8] was “inactive” each time.
Consider `Fc1ccc(-c2[nH]cc(C3=C[C@H]4CCCN4CC3)c2-c2ccncc2)cc1`, for which, in the experiment with Mus musculus [2], the ED50 worked out at 6.59 mg/kg. Besides, the inhibition at 1 µM with Blood [19] came to 49%.
